From PubChem
TCR CD3 inh: human TCR-CD3 binding inhibition; TAMRA-labeled TCR probe fluorescence, biochemical; inhibition, % at 9.4 µM; hit rate 0.37% among 360,000; AID 651800; in the data active = inhibition above about 19%;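 also: recombinant mutant TCR 2C K166C tagged with TAMRA read by polarization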
ASAP1 GAP inh: ASAP1 ArfGAP inhibition; hit rate 0.19% among 360,000; inhibition, % at 16.5 µM; Q9ULH1; ASAP1-stimulated ARF1 GTP hydrolysis, GDP FP detection; in the data active = inhibition above about 25%
ARFGAP1 inhibitor: inhibitors of rat ARFGAP1; Arfgap1-stimulated ARF1 GTP hydrolysis, GDP FP detection; hit rate 0.26% among 360,000; AID 651572; inhibition, % at 16.5 µM;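 active = inhibition above a per-plate limit, mean inhibition of low control wells plus 3 SD, cut at about 25% in these data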
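Material – truncated rat Arfgap1 GAP domain · Buffer or medium – HEPES-based buffer, pH 7.5 · Reagent – human ARF1(Δ1-17)-GTP substrate · Dosing – 16.5 µM single point, 1.26% DMSO · Schedule – GTP hydrolysis reaction 2 h at 25 °C · Technique – GDP detection by fluorescence polarization · Benchmarks – No-Arfgap1 wells (100%) versus DMSO full-reaction wells (0%) · Repeats – single replicate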
UHRF1 binding: human UHRF1 methylated DNA binding inhibitors. UHRF1 binding to methylated oligo, TR-FRET. inhibition, % at 4.4 µM. hit rate 0.75% among 370,000. AID 687016; in the data active = inhibition above about 21%;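 also: UHRF1 SRA domain binding a hemimethylated CpG hairpin DNA probe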
LEDGF integ inh: blocks HIV-1 LEDGF/p75-dependent DNA integration. TR-FRET IN-LEDGF/p75 DNA integration, Eu/Cy5. inhibition, % at 3.7 µM. hit rate 0.64% among 370,000;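 active = inhibition above the screen-wide mean plus 3 SD, cut at about 13% in these data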;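 also: signal is the Cy5 over europium emission ratio at 671 and 618 nm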
MBD2 DNA inh: MBD2-methylated oligo binding inhibition; inhibition, % at 4.4 µM; hit rate 0.31% among 370,000; TR-FRET, MBD2 binding to methylated oligonucleotide; AID 686964; in the data active = inhibition above about 13%
Target sequence (Q9UBB5 whole entry, looked up): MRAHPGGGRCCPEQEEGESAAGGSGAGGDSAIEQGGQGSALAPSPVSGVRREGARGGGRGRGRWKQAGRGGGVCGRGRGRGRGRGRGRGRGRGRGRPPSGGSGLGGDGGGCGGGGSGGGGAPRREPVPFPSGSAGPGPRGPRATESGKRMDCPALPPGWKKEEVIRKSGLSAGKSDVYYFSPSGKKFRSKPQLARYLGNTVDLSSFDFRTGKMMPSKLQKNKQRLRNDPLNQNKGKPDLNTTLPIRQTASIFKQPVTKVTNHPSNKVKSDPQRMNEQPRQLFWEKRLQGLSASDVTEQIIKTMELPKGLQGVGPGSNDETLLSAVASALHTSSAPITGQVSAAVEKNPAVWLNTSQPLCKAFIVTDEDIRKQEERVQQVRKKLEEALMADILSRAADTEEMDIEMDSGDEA
Each line names hits and unclear results; the compound was inactive in the other large screens. An excerpt weighted towards active compounds, which were near 2% of everything screened.

O=[N+]([O-])c1ccccc1S(=O)(=O)N1CCSCC1	UHRF1 binding 66
CC1(C)CC(=O)C=C(NC2=CC3OC(c4ccccc4)OCC3OC2=O)C1 (configuration not stated)	UHRF1 binding 22
COc1ccc(C(=O)O[C@@H]2CCC[C@@]3(C(=O)N(Cc4ccccc4)c4ccccc43)[C@H]2NC(=O)CCc2ccccc2)cc1OC	none (no result: TCR CD3 inh, ASAP1 GAP inh, ARFGAP1 inhibitor)
COc1cccc(NC(=O)C2CCCN2C(=O)Nc2cccc3c2OCO3)c1 (configuration not stated)	none (no result: TCR CD3 inh, ASAP1 GAP inh, ARFGAP1 inhibitor)
CC(=O)c1ccccc1C(=O)NCc1cccnc1	none
CS(=O)(=O)c1ccc2nc(NC(=O)c3ccc(NS(=O)(=O)c4ccc(F)c(F)c4)cc3)sc2c1	none
Cc1ccn2c(Cc3ccccc3)c(-c3ccc(Br)cc3)nc2c1	none
CCS(=O)(=O)Nc1cccc(C2=NN(S(=O)(=O)c3ccccc3)C(c3ccco3)C2)c1 (configuration not stated)	none
COc1cccc(CNC(=O)[C@@H]2CCCN2C(=O)[C@@H]2CCCN2C(=O)OC(C)(C)C)c1	none
CCn1c2ccccc2c2cc(NC(=O)c3cc4c(C)nn(-c5ccccc5)c4s3)ccc21	none (no result: TCR CD3 inh, ASAP1 GAP inh, ARFGAP1 inhibitor)
COC(=O)C1=C(C)N(C2CCCCC2)C(=O)/C1=C\c1cccs1	UHRF1 binding 53
COc1ccc(S(=O)(=O)N2CCSC2c2ccccc2)cc1 (configuration not stated)	UHRF1 binding 69
COP(=O)(O)C(Cc1ccccc1)NC(=O)OCc1ccccc1 (configuration not stated)	none (no result: TCR CD3 inh, ASAP1 GAP inh, ARFGAP1 inhibitor)
Cn1cccc1C(=O)N1CCN(S(=O)(=O)c2cccs2)CC1	none (no result: TCR CD3 inh, ASAP1 GAP inh, ARFGAP1 inhibitor)
CC(=O)Nc1ccc(Nc2nc(C(F)(F)F)nc3c2nnn3Cc2ccccc2Cl)cc1	none
Cc1occc1-c1nnc(SCC(=O)N2CCCc3ccccc32)n1Cc1ccco1	UHRF1 binding 21.8
Clc1ccc(-c2nc3ccc(Br)cn3c2Cc2ccsc2)cc1	none
C=CCN1C(=O)[C@@H](CC(=O)NCCc2ccccc2OC)[C@]2(C(=O)OC)CCCCC=C12	none (no result: TCR CD3 inh, ASAP1 GAP inh, ARFGAP1 inhibitor)
CN(C(=O)CC1C(=O)NCCN1C/C=C/c1ccccc1)C1CCOCC1 (configuration not stated)	none
CCN(CC#CCC1(O)c2ccccc2-c2ccccc21)CCO	none
COc1ccc(-c2cc(NC(=O)Cc3c[nH]c4ccccc34)ccc2Nc2cccnc2)c(OC)c1	none
COC(=O)C1CN(Cc2ccc(F)cc2)CCS(=O)(=O)N1Cc1cn(CCOC(C)=O)nn1 (configuration not stated)	none (no result: TCR CD3 inh, ASAP1 GAP inh, ARFGAP1 inhibitor)
CCCCCCCCCC1(CC(=O)OCC)SCCN1C(N)=O (configuration not stated)	none
COc1ccc(NS(=O)(=O)c2cc(NC(=O)c3ccc(=O)[nH]n3)ccc2N2CCOCC2)cc1	UHRF1 binding 29.2
CC1CC(C)CN(C(=O)c2ccc(CSc3nc4ccncc4[nH]3)cc2)C1 (configuration not stated)	UHRF1 binding 34
COc1ccc(C(=O)NCc2ccccc2OC)cc1	none
CNC(=O)c1c(C)nn(-c2ccc(F)c(Cl)c2)c1-c1cc(C)on1	UHRF1 binding 22.2
C[C@H](CO)N1C[C@H](C)[C@@H](CN(C)C(=O)Nc2ccccc2)Oc2ncc(C#CC3CCCCC3)cc2C1=O	UHRF1 binding 22.4
CCCOc1ccc(C2=NNC(=O)CC2)cc1	none
O=C(Cn1c(=O)oc2cc(S(=O)(=O)N3CCCCC3)ccc21)N1CCCCC1	UHRF1 binding 52
COc1ccc(S(=O)(=O)Nc2cccc(S(=O)(=O)N(C)C)c2)cc1[N+](=O)[O-]	UHRF1 binding 23
Cc1ccc2c(c1)C(c1ccccc1)CC(=O)O2 (configuration not stated)	none
O=S1(=O)c2c(cccc2N2CC[C@@H](O)C2)O[C@@H]2CCN1C2	none (no result: TCR CD3 inh, ASAP1 GAP inh, ARFGAP1 inhibitor)
CC(C)Oc1ccc(CCC(=O)N/N=C/c2ccncc2)cc1	UHRF1 binding 26.9
CC1=NN(c2ccc(C(=O)O)c(N)c2)C(=O)C1	UHRF1 binding 28, LEDGF integ inh 31
CCn1cc(C2C(C(=O)Nc3cc(C)ccn3)=C(C)NC3=C2C(=O)CC(C)(C)C3)c(C)n1 (configuration not stated)	UHRF1 binding 26
NS(=O)(=O)c1ccc(NC(=O)COc2cccc3ccccc23)cc1	none
C[C@@H]1CCN(C2CC2)S(=O)(=O)c2ccc(N3CCC[C@H]3CO)cc2O1	none (no result: TCR CD3 inh, ASAP1 GAP inh, ARFGAP1 inhibitor)
